From ChEMBL document CHEMBL4513216, “Probing the Open Global Health Chemical Diversity Library for Multistage-Active Starting Points for Next-Generation Antimalarials” (ACS Infect Dis, 2020) come the findings set out here.

The nature of this data set: Toxicity liver stage against HepG2, at 10uM. In kind it is cell-based. Also on record: test concentration 10 uM, cell line HepG2-A16-CD81EGFP. The note with it: human, HepG2-A16-CD81EGFP cells; read-out: INHIBITION
An outline of the steps: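 Uninfected HepG2-A16-CD81EGFP cells, 3 × 10^3 per well, 1536-well, plated on prespotted compound at 10 μM final, parasite-free screening media added to match infected plates; puromycin 10 μM positive, DMSO 0.5% negative; run in parallel with 48 h PbLuc assay at 37 °C, 5% CO2; viability by CellTiter-Glo luminescence, normalized to controls.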
In the case of `CN1CCN(CC2(O)CCCN(S(=O)(=O)c3cn[nH]c3)CC2)CC1` (stereo not given), the cytotoxicity at 10 µM turned out to be 2.25%. For `Cn1c(=O)[nH]c(=O)c2cc(C(=O)N3CCCC3C3CCCC3)cnc21` (stereo not given), the cytotoxicity at 10 µM was found to be 14%.

In the case of `CC(=O)N1CCN(C(=O)CCNc2snc(Cl)c2C#N)CC1`, the cytotoxicity at 10 µM is -0.367%.

Consider `CCc1ccc(C(=O)Nc2ccc(CC3CC(=O)NC3=O)cc2)cc1` (stereo not given), for which the cytotoxicity at 10 µM is -13.5%. The result for `Cc1cnc(CN2CCCCC2c2nc(-c3ccccc3)no2)cn1` (stereo not given) reads -42%; that for `FC(F)CN1CCOC(Cn2cccn2)C1` (stereo not given), -9.94%; that for `Cc1cc(N2CCC(NC(=O)CCc3ccco3)CC2)nc(C)n1`, -14.3%. For `O=C(C1CC1)N1CCN(C(=O)C2CC(=O)N(c3ccccc3Br)C2)CC1` (stereo not given) the value was 12.8%. The result for `CC1(C)Cc2c(cnn2-c2cccc(F)c2)C(NC2CCSCC2)C1` (stereo not given) reads -142%; that for `c1cnc(N2CCO[C@H]3CN(CC4CC4)C[C@H]32)nc1`, 5.03%. In the case of `COC(=O)c1ccc(Cn2cccc(C(F)(F)F)c2=O)s1`, the cytotoxicity at 10 µM is -8.03%. The result for `Cc1nn(C)cc1CN1CCCCCC1c1ccccc1Cl` (stereo not given) reads 7.49%; that for `Cn1nc(CNC(=O)CC#N)c2c1CN(C(N)=O)CC2`, 3.8%; that for `COc1ccc(CN2C[C@@H]3OCC(=O)N(Cc4nccn4C)[C@@H]3C2)cc1`, 4.24%.

Consider `Cc1cccc(N2CCN(C(=O)Nc3cnn(CC(N)=O)c3)CC2)c1`, for which the cytotoxicity at 10 µM is -8.31%.

`COC(=O)CNC(=O)N1CCC2(CC1)CC(c1ccccc1)CN(C)C2` (stereo not given): the cytotoxicity at 10 µM was 0.761%. Regarding `COc1cccc(C(=O)N2CC[C@@H]3[C@H](CC2)N(C)CCS3(=O)=O)c1`, the cytotoxicity at 10 µM was -129%. With `CC(C)c1ncc2c(n1)CN(Cc1nc(-c3ccco3)no1)CC2`, the cytotoxicity at 10 µM is -11.4%. Consider `CS(=O)(=O)N1CCOCC2(CN(Cc3ccc(F)cc3)CCO2)C1` (stereo not given), for which the cytotoxicity at 10 µM was determined as 1.42%. Consider `CCCn1nc(C(=O)N2CCCC2c2noc(C)n2)ccc1=O` (stereo not given), for which the cytotoxicity at 10 µM turned out to be 3.57%. For `COc1cc(CN2CCN(CC3CC3)[C@@H]3CS(=O)(=O)C[C@@H]32)cc(OC)c1`, the cytotoxicity at 10 µM stood at 1.41%. For `COCC(=O)N[C@@H]1CN(Cc2c[nH]nc2-c2cccs2)C[C@H]1O` the value was 1.48%; for `Cc1n[nH]c(C)c1C1COCCN1C(=O)Cc1cccc(F)c1` (stereo not given), -10.7%; for `Cc1ccc(C2(CN3CCN(Cc4cn(C)nc4C)CC3)CC2)cc1`, 1.74%.

As for `O=C(Cc1cccs1)N1C[C@@H]2OCCN(CC3CCCC3)[C@@H]2C1`, the cytotoxicity at 10 µM is -4.75%. The result for `Cc1nn(CC(C)C)c(N(C)C)c1CNCCCNS(C)(=O)=O` reads 1.73%; that for `Cc1ncccc1Oc1ncnc(N2CCCC(O)(CO)CC2)c1C` (stereo not given), 4.3%; that for `CNc1nc(C)c(C(=O)N2C[C@@H](C(=O)O)[C@H](C3CC3)C2)s1`, 4.29%. For `CCC(C)CS(=O)(=O)NCCc1csc(N2CCCC2)n1` (stereo not given) the value was 1.28%; for `COC(=O)c1ccc(CN[C@@H]2COC[C@H]2Cc2cc(C)no2)cc1`, -23%. For `Cc1cccc(Cn2c3c(ccc2=O)CCN(Cc2ccoc2)CC3)n1` the value was -11.5%; for `c1ccc(C2CCN(c3cncc(-n4cccn4)n3)CC2)cc1`, -15.3%; for `CCn1c(CC2CCN(S(=O)(=O)c3cccc(C)c3)CC2)nn(C)c1=O`, 2.01%.

In the case of `CC(C)c1ccc(CN2CCCC3(CC2)CN(C)C(=O)O3)cc1` (stereo not given), the cytotoxicity at 10 µM is -3.44%. For `COc1ccc(F)c(NCc2ccc(C(=O)N(C)C)[nH]2)c1` the value was 7.31%; for `CS(=O)(=O)CCCSc1cccc(C#N)c1`, -1.38%; for `CC(C)CO[C@@H]1CC[C@H]2[C@H]1OCCN2S(=O)(=O)C1CC1`, 4.04%. The result for `CCn1cc(C(=O)N2C[C@H]3CC(Oc4ccccc4)C[C@H]3C2)cn1` (stereo not given in full) reads 5.75%; that for `CC(C(=O)N1CCc2sccc2C1)N1CCC(S(N)(=O)=O)CC1` (stereo not given), 9.26%. The result for `O=C1CN(C(=O)C2CCCOC2)CCN1Cc1ccc(Cl)cc1` (stereo not given) reads -152%.

As for `O=C(c1cncc(NCC2COc3ccccc3C2)n1)N1CCCCC1` (stereo not given), the cytotoxicity at 10 µM was found to be 1.64%. For `O=C1NCCO[C@H]2CN(C(=O)Cc3csc4ccccc34)CC[C@@H]12` the value was -101%; for `CCc1nnc2n1CCN(C(=O)C1CCC(n3cccc3)CC1)C2` (stereo not given), -1.5%. Regarding `Cc1cc(NCCCc2c(C)noc2C)nc(N)n1`, the cytotoxicity at 10 µM amounted to 12%. For the compound `c1cc(CN2CCN(Cc3ccon3)C3(CCCCC3)C2)no1`, the cytotoxicity at 10 µM is -16.7%. For the compound `Cc1cccc(N2CCOCC3(C2)CN(c2cncnc2)C(=O)CO3)n1` (stereo not given), the cytotoxicity at 10 µM turned out to be 5.88%. For `COCCN(C)C(C(=O)O)c1ccc2ccccc2c1` (stereo not given) the value was 3.54%. The result for `O=C(c1cnccn1)N1CCn2cnc(COCC3CC3)c2C1` reads 7.14%.

`Cc1cc(CN(C)CC2(O)CCCN(CCC3CCCCC3)C2=O)no1` (stereo not given): the cytotoxicity at 10 µM is -14.4%. In the case of `Cc1ccc(CN2C[C@H]3CN(CC4CCN(C)CC4)C(=O)[C@H]3C2)s1`, the cytotoxicity at 10 µM was found to be 2.5%. For the compound `CCn1nc(Br)nc1Sc1ccccc1NC(C)=O`, the cytotoxicity at 10 µM is -6.17%. For `CCOc1ccc(Cl)cc1C(C(=O)O)N1CCOCC1` (stereo not given), the cytotoxicity at 10 µM is -0.924%. `CCn1ccnc1CN1CCC(CCC(=O)Nc2ccccc2Cl)CC1`: the cytotoxicity at 10 µM is -26.5%. For `CC(=O)Nc1ccc(C(=O)N(C)Cc2cccc(F)c2)s1` the value was 2.82%; for `Cc1csc2c(N3CCC(Cn4cc(C(C)(C)O)nn4)CC3)ncnc12`, 29.9%; for `Cc1nn(C)c(Cl)c1C1CCCN1C(=O)c1cnccn1` (stereo not given), -4.73%. For `COc1ccc(-n2ncc(C(C)NC3CCSCC3)c2C)cc1` (stereo not given) the value was -4.57%; for `CC(C)SCC(=O)NCc1cc2n(n1)CCCN(C1CCCCC1)C2`, 2.37%; for `CC(C)c1cc(C(=O)N2CCC3(CCc4ccccc4C(=O)N3)C2)on1` (stereo not given), 2.53%.

In the case of `Cc1ccc(S(=O)(=O)NC(=O)CCC2CCCO2)cc1` (stereo not given), the cytotoxicity at 10 µM was -15.7%. For `CCc1nc2c(c(NC3CC3)n1)CCN(C(=O)N1CCN(C)CC1)CC2` the value was 0.445%.

For the compound `COc1cccc([C@@H]2N[C@H](c3nccs3)Cc3ccsc32)c1OC`, the cytotoxicity at 10 µM is 5.24%. The result for `Cc1ccc(S(=O)(=O)N2CCOCC2C#N)c(F)c1` (stereo not given) reads 9.78%; that for `Cc1ccc(-c2ncc(C(=O)NCCNC(=O)C3CC3)s2)c(C)c1`, -23.8%. For `CN(CC(=O)NCCCOc1ccc(F)cc1)c1ccc(C#N)cn1` the value was -0.844%; for `CC(C)N1CCC(Cc2cncc(-c3cc(F)ccc3C(=O)O)n2)CC1`, -8.36%.

Turning to `CC(C)(CCS(C)(=O)=O)CNc1ccc2ccc(F)cc2n1`, the cytotoxicity at 10 µM was -6.01%. As to `CCCc1cc(N2CCC(NCCc3ccc(O)cc3)CC2)nc(C)n1`, the cytotoxicity at 10 µM is -6%. With `O=c1oc(-c2ccccc2)nn1CN1CCC(N2CCCCC2)CC1`, the cytotoxicity at 10 µM came out at 6.64%.

For the compound `CC(C)N1CCC(CC(=O)NC(C(=O)O)c2cc(F)ccc2F)CC1` (stereo not given), the cytotoxicity at 10 µM was determined as 1.18%. For `CNCc1ccc(OCc2ccc3c(c2)OCCO3)cc1` the value was 1.61%; for `Cc1ccc([C@@]2(O)CC[C@@H]3CN(S(=O)(=O)c4cn(C)nc4C)C[C@@H]32)cc1`, -16.2%. For `COCC(=O)N1CCc2ccc(=O)n(CC3CC3)c2CC1` the value was 6.7%; for `COc1ccc(OCc2nc(C(=O)N3CCC(NC(C)=O)C3)co2)cc1` (stereo not given), -1.21%; for `CCS(=O)(=O)N1CCN(C(C)(C)CO)CC1`, -2.48%. The result for `CC(C)(C)CN1CCCC12Cc1ccccc1CNC2=O` (stereo not given) reads 22.1%; that for `COCCOCCNC(=O)N1CCN(c2ccccc2C#N)CC1`, 6.39%. As to `CC(=O)Nc1nc(C(=O)NCCOc2cccc(C)c2)cs1`, the cytotoxicity at 10 µM is -0.794%. The result for `CCN(C)c1ccc(C(=O)NCCCc2ccccn2)cn1` reads -43.7%; that for `CCNc1ncc(C(=O)NCc2csc(-c3ncccn3)n2)cn1`, 6.59%; that for `CCn1nccc1CNC(=O)NC1CCCCC1`, -27.5%. Regarding `CCCc1nc(NCCc2ccccc2)c2c(n1)c(C)nn2CC`, the cytotoxicity at 10 µM was found to be 20%. The result for `CCc1cc(C(=O)NCC2CCN(Cc3ccncc3)CC2)on1` reads 10.4%; that for `COCCN1CCC2(CC1)CC(c1cccnc1)C(=O)N2C` (stereo not given), 7.26%; that for `CCCc1nnc(N2CCN(c3ccccc3OCC)CC2)o1`, 3.88%. For `CCc1nc(C2CCCN(c3nccc(N4CCCC4)n3)C2)no1` (stereo not given) the value was 19%. Regarding `CCOc1cc(/C=C/c2ncc(C(=O)O)s2)cc(Br)c1O`, the cytotoxicity at 10 µM was -4.49%. With `CN(C)C(=O)CCS(=O)(=O)Cc1ccn(-c2cccc(F)c2)n1`, the cytotoxicity at 10 µM was -5.71%. For the compound `CCc1noc(CN2CCN(c3nccs3)CC2)n1`, the cytotoxicity at 10 µM is -1.46%. As to `COCCN1CCN(Cc2csc(-c3cnn(C)c3)n2)CC1`, the cytotoxicity at 10 µM is -9.71%. The result for `COc1ncccc1C(=O)N1CC(c2nc(-c3ccccn3)no2)C1` reads 3.19%; that for `NCCNS(=O)(=O)Cc1ccc(Br)cc1`, 19.4%; that for `CN1C[C@@H]2C[C@H](C(=O)Nc3cccnc3)[C@H](C1)O2`, -71.1%. For `O=C(O)c1ccccc1-c1ccc(Cn2c(=O)cc[nH]c2=O)cc1` the value was 5.64%; for `O=C(Nc1ccc(N2CCOCC2)nc1)N1CCc2sccc2C1`, -2.26%.
